Assay results reported in ChEMBL document CHEMBL1914423, “New imidazo[2,1-b]thiazole derivatives: synthesis, in vitro anticancer evaluation, and in silico studies” (Eur J Med Chem, 2011).

System: not listed separately
Assay: Antiproliferative activity against human A375P cells after 48 hrs by MTT assay
Format: functional, cell-based
Conditions: not given
In short: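 A375P cells in DMEM with 10% FBS at 37 °C, 5% CO2. Seeded at 5×10³ cells/well, held 24 h, then treated with 12-point 3-fold serial dilutions for 48 h. Viability by MTT reduction. IC50 values are means of triplicate experiments.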

In order of rising IC50:
1. O=C(NCCNc1nccc(-c2c(-c3cccc(O)c3)nc3sccn23)n1)c1ccccc1  0.5 µM
2. O=C(NCCNc1nccc(-c2c(-c3cccc(O)c3)nc3sccn23)n1)c1ccccc1O  3.2 µM

System: HL-60(TB)
Assay: Anticancer activity against human HL-60(TB) cells assessed as cell growth at 10^-5 M after 48 hrs by SRB assay
Format: functional
Conditions: HL-60, 48 h, read-out: Activity
In short: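 NCI-60 single-dose screen. Cells in RPMI 1640 with 5% FBS and 2 mM L-glutamine were plated at 5000–40,000 cells/well and preincubated 24 h at 37 °C before one compound concentration. Time-zero plates were TCA-fixed at drug addition. For suspension cells, settled cells were fixed with cold TCA, then SRB-stained and read at 515 nm. Percent growth was calculated from time-zero, control and treated absorbances.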

In order of rising growth at 10 µM:
1. O=C(NCCNc1nccc(-c2c(-c3cccc(O)c3)nc3sccn23)n1)c1ccccc1O  59.8%
2. O=C(NCCNc1nccc(-c2c(-c3cccc(O)c3)nc3sccn23)n1)c1ccccc1  93.3%

System: K562
Assay: Anticancer activity against human K562 cells assessed as cell growth at 10^-5 M after 48 hrs by SRB assay
Format: functional
Conditions: K562, 48 h, read-out: Activity
In short: (§1)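 NCI-60 single-dose screen at one concentration. Cells grown in RPMI 1640 with 5% FBS and 2 mM L-glutamine, plated at 5000–40,000 cells/well, and pre-incubated 24 h at 37 °C in 5% CO2 before DMSO-dissolved drug was added. Cells fixed with TCA, SRB-stained, absorbance read at 515 nm. Percent growth calculated against time-zero and untreated control plates.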

In order of rising growth at 10 µM:
1. O=C(NCCNc1nccc(-c2c(-c3cccc(O)c3)nc3sccn23)n1)c1ccccc1O  40.5%
2. O=C(NCCNc1nccc(-c2c(-c3cccc(O)c3)nc3sccn23)n1)c1ccccc1  62.8%

System: MOLT-4
Assay: Anticancer activity against human MOLT4 cells assessed as cell growth at 10^-5 M after 48 hrs by SRB assay
Format: functional
Conditions: MOLT-4, 48 h, read-out: Activity

In order of falling growth at 10 µM:
1. O=C(NCCNc1nccc(-c2c(-c3cccc(O)c3)nc3sccn23)n1)c1ccccc1  67.1%
2. O=C(NCCNc1nccc(-c2c(-c3cccc(O)c3)nc3sccn23)n1)c1ccccc1O  46.2%

System: SR
Assay: Anticancer activity against human SR cells assessed as cell growth at 10^-5 M after 48 hrs by SRB assay
Format: functional
Conditions: read-out: Activity
In short: (§2)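 NCI-60 single-dose screen: cells in RPMI 1640 with 5% FBS and 2 mM L-glutamine, plated at 5000–40,000 cells/well by doubling time, and preincubated 24 h at 37 °C. Compound given at one concentration from DMSO stock. Cells TCA-fixed and SRB-stained, absorbance at 515 nm. Percent growth relative to time-zero and untreated controls; inhibition % = 100 − growth %.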

In order of rising growth at 10 µM:
1. O=C(NCCNc1nccc(-c2c(-c3cccc(O)c3)nc3sccn23)n1)c1ccccc1O  63.2%
2. O=C(NCCNc1nccc(-c2c(-c3cccc(O)c3)nc3sccn23)n1)c1ccccc1  68%

System: A549
Assay: Anticancer activity against human A549 cells assessed as cell growth at 10^-5 M after 48 hrs by SRB assay
Format: functional
Conditions: A549, 48 h, read-out: Activity
In short: as §1

In order of falling growth at 10 µM:
1. O=C(NCCNc1nccc(-c2c(-c3cccc(O)c3)nc3sccn23)n1)c1ccccc1  56.3%
2. O=C(NCCNc1nccc(-c2c(-c3cccc(O)c3)nc3sccn23)n1)c1ccccc1O  43.3%

System: NCI-H460
Assay: Anticancer activity against human NCI-H460 cells assessed as cell growth at 10^-5 M after 48 hrs by SRB assay
Format: functional
Conditions: NCI-H460, 48 h, read-out: Activity

In order of rising growth at 10 µM:
1. O=C(NCCNc1nccc(-c2c(-c3cccc(O)c3)nc3sccn23)n1)c1ccccc1  42.4%
2. O=C(NCCNc1nccc(-c2c(-c3cccc(O)c3)nc3sccn23)n1)c1ccccc1O  57%

System: COLO 205
Assay: Anticancer activity against human COLO205 cells assessed as cell growth at 10^-5 M after 48 hrs by SRB assay
Format: functional
Conditions: COLO 205, 48 h, read-out: Activity
In short: as §1

In order of falling growth at 10 µM:
1. O=C(NCCNc1nccc(-c2c(-c3cccc(O)c3)nc3sccn23)n1)c1ccccc1O  66.5%
2. O=C(NCCNc1nccc(-c2c(-c3cccc(O)c3)nc3sccn23)n1)c1ccccc1  48.5%

System: HCC 2998
Assay: Anticancer activity against human HCC2998 cells assessed as cell growth at 10^-5 M after 48 hrs by SRB assay
Format: functional
Conditions: HCC 2998, 48 h, read-out: Activity
In short: as §1

In order of falling growth at 10 µM:
1. O=C(NCCNc1nccc(-c2c(-c3cccc(O)c3)nc3sccn23)n1)c1ccccc1  97.8%
2. O=C(NCCNc1nccc(-c2c(-c3cccc(O)c3)nc3sccn23)n1)c1ccccc1O  81%

System: SW-620
Assay: Anticancer activity against human SW620 cells assessed as cell growth at 10^-5 M after 48 hrs by SRB assay
Format: functional
Conditions: SW-620, 48 h, read-out: Activity
In short: as §2

In order of falling growth at 10 µM:
1. O=C(NCCNc1nccc(-c2c(-c3cccc(O)c3)nc3sccn23)n1)c1ccccc1  78.2%
2. O=C(NCCNc1nccc(-c2c(-c3cccc(O)c3)nc3sccn23)n1)c1ccccc1O  77.9%

System: SF-295
Assay: Anticancer activity against human SF295 cells assessed as cell growth at 10^-5 M after 48 hrs by SRB assay
Format: functional
Conditions: SF-295, 48 h, read-out: Activity

In order of falling growth at 10 µM:
1. O=C(NCCNc1nccc(-c2c(-c3cccc(O)c3)nc3sccn23)n1)c1ccccc1  67.4%
2. O=C(NCCNc1nccc(-c2c(-c3cccc(O)c3)nc3sccn23)n1)c1ccccc1O  46.4%

System: SNB-19
Assay: Anticancer activity against human SNB19 cells assessed as cell growth at 10^-5 M after 48 hrs by SRB assay
Format: functional
Conditions: SNB-19, 48 h, read-out: Activity

In order of falling growth at 10 µM:
1. O=C(NCCNc1nccc(-c2c(-c3cccc(O)c3)nc3sccn23)n1)c1ccccc1  91.1%
2. O=C(NCCNc1nccc(-c2c(-c3cccc(O)c3)nc3sccn23)n1)c1ccccc1O  90.2%

System: M14
Assay: Anticancer activity against human M14 cells assessed as cell growth at 10^-5 M after 48 hrs by SRB assay
Format: functional
Conditions: M14, 48 h, read-out: Activity
In short: as §1

In order of falling growth at 10 µM:
1. O=C(NCCNc1nccc(-c2c(-c3cccc(O)c3)nc3sccn23)n1)c1ccccc1O  16.7%
2. O=C(NCCNc1nccc(-c2c(-c3cccc(O)c3)nc3sccn23)n1)c1ccccc1  15.3%

System: MDA-MB-435
Assay: Anticancer activity against human MDA-MB-435 cells assessed as cell growth at 10^-5 M after 48 hrs by SRB assay
Format: functional
Conditions: MDA-MB-435, 48 h, read-out: Activity

In order of rising growth at 10 µM:
1. O=C(NCCNc1nccc(-c2c(-c3cccc(O)c3)nc3sccn23)n1)c1ccccc1O  14.3%
2. O=C(NCCNc1nccc(-c2c(-c3cccc(O)c3)nc3sccn23)n1)c1ccccc1  24%

System: SK-MEL-28
Assay: Anticancer activity against human SK-MEL-28 cells assessed as cell growth at 10^-5 M after 48 hrs by SRB assay
Format: functional
Conditions: SK-MEL-28, 48 h, read-out: Activity

In order of rising growth at 10 µM:
1. O=C(NCCNc1nccc(-c2c(-c3cccc(O)c3)nc3sccn23)n1)c1ccccc1  37.8%
2. O=C(NCCNc1nccc(-c2c(-c3cccc(O)c3)nc3sccn23)n1)c1ccccc1O  41.4%

System: SK-MEL-5
Assay: Anticancer activity against human SK-MEL-5 cells assessed as cell growth at 10^-5 M after 48 hrs by SRB assay
Format: functional
Conditions: SK-MEL-5, 48 h, read-out: Activity

In order of falling growth at 10 µM:
1. O=C(NCCNc1nccc(-c2c(-c3cccc(O)c3)nc3sccn23)n1)c1ccccc1  40.2%
2. O=C(NCCNc1nccc(-c2c(-c3cccc(O)c3)nc3sccn23)n1)c1ccccc1O  22.7%

System: UACC-257
Assay: Anticancer activity against human UACC257 cells assessed as cell growth at 10^-5 M after 48 hrs by SRB assay
Format: functional
Conditions: UACC-257, 48 h, read-out: Activity
In short: as §2

In order of rising growth at 10 µM:
1. O=C(NCCNc1nccc(-c2c(-c3cccc(O)c3)nc3sccn23)n1)c1ccccc1  11.3%
2. O=C(NCCNc1nccc(-c2c(-c3cccc(O)c3)nc3sccn23)n1)c1ccccc1O  14.8%

System: UACC-62
Assay: Anticancer activity against human UACC62 cells assessed as cell growth at 10^-5 M after 48 hrs by SRB assay
Format: functional
Conditions: UACC-62, 48 h, read-out: Activity
In short: as §2

In order of falling growth at 10 µM:
1. O=C(NCCNc1nccc(-c2c(-c3cccc(O)c3)nc3sccn23)n1)c1ccccc1  0.9%
2. O=C(NCCNc1nccc(-c2c(-c3cccc(O)c3)nc3sccn23)n1)c1ccccc1O  0.53%

System: IGROV-1
Assay: Anticancer activity against human IGROV1 cells assessed as cell growth at 10^-5 M after 48 hrs by SRB assay
Format: functional
Conditions: IGROV-1, 48 h, read-out: Activity
In short: as §1

In order of rising growth at 10 µM:
1. O=C(NCCNc1nccc(-c2c(-c3cccc(O)c3)nc3sccn23)n1)c1ccccc1O  31.6%
2. O=C(NCCNc1nccc(-c2c(-c3cccc(O)c3)nc3sccn23)n1)c1ccccc1  57.4%

System: OVCAR-4
Assay: Anticancer activity against human OVCAR4 cells assessed as cell growth at 10^-5 M after 48 hrs by SRB assay
Format: functional
Conditions: OVCAR-4, 48 h, read-out: Activity

In order of rising growth at 10 µM:
1. O=C(NCCNc1nccc(-c2c(-c3cccc(O)c3)nc3sccn23)n1)c1ccccc1O  96.2%
2. O=C(NCCNc1nccc(-c2c(-c3cccc(O)c3)nc3sccn23)n1)c1ccccc1  98%

System: NCI/ADR-RES
Assay: Anticancer activity against human NCI/ADR-RES cells assessed as cell growth at 10^-5 M after 48 hrs by SRB assay
Format: functional
Conditions: read-out: Activity

In order of falling growth at 10 µM:
1. O=C(NCCNc1nccc(-c2c(-c3cccc(O)c3)nc3sccn23)n1)c1ccccc1  99.7%
2. O=C(NCCNc1nccc(-c2c(-c3cccc(O)c3)nc3sccn23)n1)c1ccccc1O  73.6%

System: CAKI-1
Assay: Anticancer activity against human Caki1 cells assessed as cell growth at 10^-5 M after 48 hrs by SRB assay
Format: functional
Conditions: CAKI-1, 48 h, read-out: Activity
In short: as §1

In order of rising growth at 10 µM:
1. O=C(NCCNc1nccc(-c2c(-c3cccc(O)c3)nc3sccn23)n1)c1ccccc1O  24.3%
2. O=C(NCCNc1nccc(-c2c(-c3cccc(O)c3)nc3sccn23)n1)c1ccccc1  87.9%

System: RXF 393
Assay: Anticancer activity against human RXF393 cells assessed as cell growth at 10^-5 M after 48 hrs by SRB assay
Format: functional
Conditions: RXF 393, 48 h, read-out: Activity

In order of falling growth at 10 µM:
1. O=C(NCCNc1nccc(-c2c(-c3cccc(O)c3)nc3sccn23)n1)c1ccccc1  62.6%
2. O=C(NCCNc1nccc(-c2c(-c3cccc(O)c3)nc3sccn23)n1)c1ccccc1O  50.9%

System: SN12C
Assay: Anticancer activity against human SN12C cells assessed as cell growth at 10^-5 M after 48 hrs by SRB assay
Format: functional
Conditions: read-out: Activity

In order of falling growth at 10 µM:
1. O=C(NCCNc1nccc(-c2c(-c3cccc(O)c3)nc3sccn23)n1)c1ccccc1  66.4%
2. O=C(NCCNc1nccc(-c2c(-c3cccc(O)c3)nc3sccn23)n1)c1ccccc1O  48%

System: PC-3
Assay: Anticancer activity against human PC3 cells assessed as cell growth at 10^-5 M after 48 hrs by SRB assay
Format: functional
Conditions: PC-3, 48 h, read-out: Activity

In order of rising growth at 10 µM:
1. O=C(NCCNc1nccc(-c2c(-c3cccc(O)c3)nc3sccn23)n1)c1ccccc1O  51.1%
2. O=C(NCCNc1nccc(-c2c(-c3cccc(O)c3)nc3sccn23)n1)c1ccccc1  68.5%

System: MDA-MB-468
Assay: Anticancer activity against human MDA-MB-468 cells assessed as cell growth at 10^-5 M after 48 hrs by SRB assay
Format: functional
Conditions: MDA-MB-468, 48 h, read-out: Activity

In order of rising growth at 10 µM:
1. O=C(NCCNc1nccc(-c2c(-c3cccc(O)c3)nc3sccn23)n1)c1ccccc1O  52%
2. O=C(NCCNc1nccc(-c2c(-c3cccc(O)c3)nc3sccn23)n1)c1ccccc1  54.7%

System: RPMI-8226
Assay: Anticancer activity against human RPMI8226 cells after 48 hrs by SRB assay
Format: functional
Conditions: RPMI-8226, 48 h

In order of falling GI50:
1. O=C(NCCNc1nccc(-c2c(-c3cccc(O)c3)nc3sccn23)n1)c1ccccc1  6.97 µM
2. O=C(NCCNc1nccc(-c2c(-c3cccc(O)c3)nc3sccn23)n1)c1ccccc1O  3.55 µM

In the case of `O=C(NCCNc1nccc(-c2c(-c3cccc(O)c3)nc3sccn23)n1)c1ccccc1O`, the LC50 is reported as > 100 µM.

Compared with `O=C(NCCNc1nccc(-c2c(-c3cccc(O)c3)nc3sccn23)n1)c1ccccc1O`, `O=C(NCCNc1nccc(-c2c(-c3cccc(O)c3)nc3sccn23)n1)c1ccccc1` is lower in TGI: > 100 µM for the first, 25.3 µM for the second.
